One assay deals with HepG2. As to the kind of experiment: Antitumor activity against human HepG2 cells assessed as inhibition of cell growth measured after 48 hrs by MTT assay. Type of assay: functional, cell-based. The settings on record: HepG2, 48 h. The essentials:
(§1)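 MTT assay; cells seeded in 96-well plates, exposed 48 h to freshly prepared compound at five concentrations, four replicate wells each; MTT (5 mg/mL) added for 4 h, formazan dissolved in DMSO, absorbance at 490 nm. IC50 by nonlinear regression; mean of three independent experiments.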
A general note: Formazan colour is commonly taken as a measure of viable cells.

Another assay has as its system HCT-116. As to the kind of experiment: Antitumor activity against human HCT-116 cells assessed as inhibition of cell growth measured after 48 hrs by MTT assay. Format: functional, cell-based. The settings on record: HCT-116, 48 h. The essentials:
as §1

In a further assay the test system is HEK293. As to the kind of experiment: Cytotoxicity against human HEK293 cells assessed as reduction in cell viability measured after 48 hrs by MTT assay. Type of assay: cell-based. The settings on record: HEK293, 48 h. The essentials: as §1
In another assay the test system is SW1990. As to the kind of experiment: Antitumor activity against human SW1990 cells assessed as inhibition of cell growth measured after 48 hrs by MTT assay. Format: functional, cell-based. The settings on record: SW1990, 48 h. The essentials:
as §1

What is called IC50 is the midpoint of a concentration-inhibition curve. As to `CC[C@@]1(OC(=O)NCCO[C@@H]2O[C@H](CO)[C@@H](O)[C@H](OC(N)=O)[C@@H]2O)C(=O)OCc2c1cc1n(c2=O)Cc2cc3ccccc3nc2-1`, the IC50 in the assay with HepG2 was found to be 11.6 µM; in the assay with HCT-116 it was 2.3 µM; in the assay on HEK293, 3.2 µM; in the assay on SW1990 it was 32.8 µM.

For the compound `CC[C@@]1(OC(=O)NCCOCCOCCO[C@@H]2O[C@H](CO)[C@@H](O)[C@H](OC(N)=O)[C@@H]2O)C(=O)OCc2c1cc1n(c2=O)Cc2cc3ccccc3nc2-1`, the IC50 with HepG2 is 0.8 µM; in the assay with HCT-116 it was 0.9 µM; in the assay with HEK293, 0.4 µM; in the assay on SW1990 it was 18.2 µM.

For `CC[C@@]1(OC(=O)NCCOCCOCCO[C@@H]2O[C@H](COC(C)=O)[C@@H](OC(C)=O)[C@H](OC(C)=O)[C@H]2OC(C)=O)C(=O)OCc2c1cc1n(c2=O)Cc2cc3ccccc3nc2-1`, the IC50 in the assay with HepG2 is 0.7 µM; in the assay on HCT-116, 0.8 µM; in the assay on HEK293, 0.6 µM; in the assay with SW1990, 4.5 µM.

With `CC[C@@]1(OC(=O)NCCOCCO[C@@H]2O[C@H](CO)[C@@H](O)[C@H](O)[C@H]2O)C(=O)OCc2c1cc1n(c2=O)Cc2cc3ccccc3nc2-1`, the IC50 was 1.2 µM in the assay on HepG2, 0.5 µM in the assay on HCT-116, 24.6 µM with HEK293 and 9.6 µM in the assay with SW1990.

Take `CC[C@@]1(OC(=O)NCCO[C@@H]2O[C@H](COC(C)=O)[C@H](OC(C)=O)[C@H](OC(C)=O)[C@H]2OC(C)=O)C(=O)OCc2c1cc1n(c2=O)Cc2cc3ccccc3nc2-1`: the IC50 with HepG2 worked out at 60.2 µM; in the assay on HCT-116 it was 29.5 µM; in the assay on HEK293 it was 8.6 µM; in the assay on SW1990 it was 37.5 µM.

Consider `CC[C@@]1(OC(=O)NCCO[C@@H]2O[C@H](CO)[C@H](O)[C@H](O)[C@H]2O)C(=O)OCc2c1cc1n(c2=O)Cc2cc3ccccc3nc2-1`, for which the IC50 is 4.9 µM with HepG2, 4.1 µM in the assay with HCT-116, 2.2 µM in the assay on HEK293 and 9.3 µM with SW1990.

As for `CC[C@@]1(OC(=O)NCCOCCOCCO[C@@H]2O[C@H](CO)[C@@H](O)[C@H](O)[C@@H]2O)C(=O)OCc2c1cc1n(c2=O)Cc2cc3ccccc3nc2-1`, the IC50 with HepG2 amounted to 0.8 µM; with HCT-116 it was 0.5 µM; in the assay with HEK293, 0.6 µM; in the assay on SW1990, 16.3 µM.

For `CC[C@@]1(OC(=O)NCCOCCOCCO[C@@H]2O[C@H](COC(C)=O)[C@@H](OC(C)=O)[C@H](OC(C)=O)[C@@H]2OC(C)=O)C(=O)OCc2c1cc1n(c2=O)Cc2cc3ccccc3nc2-1`, the IC50 with HepG2 was 1.6 µM; with HCT-116, 0.6 µM; in the assay on HEK293, 3.4 µM; in the assay with SW1990, 28.9 µM.

With `CC[C@@]1(OC(=O)NCCOCCOC2O[C@H](COC(C)=O)[C@@H](OC(C)=O)[C@H](OC(C)=O)[C@@H]2OC(C)=O)C(=O)OCc2c1cc1n(c2=O)Cc2cc3ccccc3nc2-1` (single isomer, unassigned), the IC50 stood at 4.8 µM in the assay with HepG2, 4.4 µM in the assay on HCT-116, 20.6 µM in the assay with HEK293 and 10.3 µM in the assay with SW1990.

With `CC[C@@]1(OC(=O)NCCO[C@@H]2O[C@H](COC(C)=O)[C@@H](OC(C)=O)[C@H](OC(N)=O)[C@@H]2OC(C)=O)C(=O)OCc2c1cc1n(c2=O)Cc2cc3ccccc3nc2-1`, the IC50 stood at 18.5 µM in the assay on HepG2, 10.8 µM in the assay with HCT-116, 3.9 µM in the assay on HEK293 and 20.6 µM in the assay with SW1990.

For the compound `CC[C@@]1(OC(=O)NCCO[C@@H]2O[C@H](COC(C)=O)[C@@H](OC(C)=O)[C@H](OC(C)=O)[C@@H]2OC(C)=O)C(=O)OCc2c1cc1n(c2=O)Cc2cc3ccccc3nc2-1`, the IC50 in the assay on HepG2 was determined as 4.3 µM; in the assay on HCT-116, 7.5 µM; in the assay on HEK293, 2.3 µM; in the assay with SW1990, 9.7 µM.

Consider `CC[C@@]1(OC(=O)NCCOCCO[C@@H]2O[C@H](CO)[C@@H](O)[C@H](O)[C@@H]2O)C(=O)OCc2c1cc1n(c2=O)Cc2cc3ccccc3nc2-1`, for which the IC50 stood at 0.3 µM with HepG2, 5.6 µM in the assay on HCT-116, 22.4 µM in the assay with HEK293 and 3.2 µM in the assay with SW1990.

In the case of `CC[C@@]1(OC(=O)NCCO[C@@H]2O[C@H](CO)[C@@H](O)[C@H](O)[C@@H]2O)C(=O)OCc2c1cc1n(c2=O)Cc2cc3ccccc3nc2-1`, the IC50 with HepG2 stood at 10.3 µM; in the assay with HCT-116, 8.2 µM; in the assay on HEK293, 5.8 µM; with SW1990, 20.4 µM.

As to `CC[C@@]1(OC(=O)NCCOCCOCCOC2O[C@H](COC(C)=O)[C@@H](OC(C)=O)[C@H](OC(N)=O)[C@@H]2OC(C)=O)C(=O)OCc2c1cc1n(c2=O)Cc2cc3ccccc3nc2-1` (single isomer, unassigned), the IC50 in the assay on HepG2 stood at 1.8 µM; in the assay on HCT-116, 4.6 µM; with HEK293 it was 3.4 µM; with SW1990, 31.4 µM.

Regarding `CC[C@@]1(OC(=O)NCCOCCO[C@@H]2O[C@H](CO)[C@H](O)[C@H](O)[C@H]2O)C(=O)OCc2c1cc1n(c2=O)Cc2cc3ccccc3nc2-1`, the IC50 with HepG2 was found to be 2.8 µM; in the assay with HCT-116 it was 2.6 µM; in the assay on HEK293, 43.5 µM; in the assay on SW1990 it was 10.6 µM.

In the case of `CC[C@@]1(OC(=O)NCCOCCOC2O[C@H](COC(C)=O)[C@@H](OC(C)=O)[C@H](OC(C)=O)[C@H]2OC(C)=O)C(=O)OCc2c1cc1n(c2=O)Cc2cc3ccccc3nc2-1` (single isomer, unassigned), the IC50 was found to be 2.1 µM in the assay with HepG2, 4.2 µM with HCT-116, 12.3 µM with HEK293 and 10.3 µM in the assay with SW1990.

`CC[C@@]1(OC(=O)NCCO[C@@H]2O[C@H](CO)[C@@H](O)[C@H](O)[C@H]2O)C(=O)OCc2c1cc1n(c2=O)Cc2cc3ccccc3nc2-1`: the IC50 was 3.8 µM in the assay with HepG2, 4.3 µM with HCT-116, 3.5 µM in the assay with HEK293 and 10.3 µM with SW1990.

Take `CC[C@@]1(OC(=O)NCCO[C@@H]2O[C@H](COC(C)=O)[C@@H](OC(C)=O)[C@H](OC(C)=O)[C@H]2OC(C)=O)C(=O)OCc2c1cc1n(c2=O)Cc2cc3ccccc3nc2-1`: the IC50 was 29.9 µM in the assay on HepG2, 15 µM in the assay with HCT-116, 29.5 µM with HEK293 and 24.8 µM in the assay with SW1990.

`CC[C@@]1(OC(=O)NCCOCCOCCO[C@@H]2O[C@H](CO)[C@@H](O)[C@H](O)[C@H]2O)C(=O)OCc2c1cc1n(c2=O)Cc2cc3ccccc3nc2-1`: the IC50 with HepG2 turned out to be 1.3 µM; in the assay on HCT-116 it was 4.8 µM; with HEK293, 0.7 µM; in the assay on SW1990 it was 12.5 µM.

`CC[C@@]1(OC(=O)NCCOCCO[C@@H]2O[C@H](COC(C)=O)[C@@H](OC(C)=O)[C@H](OC(N)=O)[C@@H]2OC(C)=O)C(=O)OCc2c1cc1n(c2=O)Cc2cc3ccccc3nc2-1`: the IC50 in the assay on HepG2 was determined as 3.7 µM; in the assay on HCT-116 it was 3.6 µM; with HEK293, 50.2 µM; in the assay on SW1990, 7.6 µM.
